From PubChem BioAssay
Only some compounds are listed: those with a hit (about 4.8% of all), similar ones and a draw of the others.
APP 5'UTR act = APP 5'UTR luciferase reporter activation. activation, % at 2 µM. actives 1% (n = 190,000). SH-SY5Y APP 5'UTR luciferase reporter, luminescence; zero percent = DMSO vehicle wells. AID 1276;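 active means activation above a set limit, based on mean plus 3 SD of controls, cut at about 140% in these data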
STAT1 act = STAT1 signaling activation | actives 2.6% (n = 200,000) | activation (% of control), % at 5.5 µM | NIH 3T3 STAT1-luciferase reporter, IFN-gamma, luminescence; 100% = IFN-gamma alone, no compound;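 active means activation above the screen-wide mean activation plus 3 SD, cut at about 130% in these data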
FLuc inhib CS = inhibits firefly luciferase, flagging false hits in luciferase inhibition screens; P08659; ATPLite firefly luciferase biochemical luminescence, 10 min; inhibition, % at 10 µM; actives 1.5% (n = 200,000); AID 1006;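 active means inhibition above about 50% when tested at 10 µM, limit read from the data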
Target sequence (P08659 whole entry, looked up): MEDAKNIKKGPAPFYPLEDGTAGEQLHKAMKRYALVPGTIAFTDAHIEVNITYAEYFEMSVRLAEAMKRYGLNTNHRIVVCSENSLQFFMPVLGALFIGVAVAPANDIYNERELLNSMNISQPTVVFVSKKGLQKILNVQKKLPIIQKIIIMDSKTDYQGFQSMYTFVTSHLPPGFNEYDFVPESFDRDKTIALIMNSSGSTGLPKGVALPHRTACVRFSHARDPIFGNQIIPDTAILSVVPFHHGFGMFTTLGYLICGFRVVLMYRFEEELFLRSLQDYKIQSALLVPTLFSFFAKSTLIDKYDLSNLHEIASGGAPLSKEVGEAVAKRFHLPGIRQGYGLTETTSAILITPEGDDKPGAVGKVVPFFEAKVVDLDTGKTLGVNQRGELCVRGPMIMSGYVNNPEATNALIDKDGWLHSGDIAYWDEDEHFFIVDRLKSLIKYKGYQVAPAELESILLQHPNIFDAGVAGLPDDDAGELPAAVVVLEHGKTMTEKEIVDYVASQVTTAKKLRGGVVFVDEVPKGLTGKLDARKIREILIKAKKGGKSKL
FLuc stim CS = firefly luciferase counter-screen for stimulation assays. P08659. ATPlite luciferase biochemical, luminescence, 10 min; 0 = ATP-free wells, 1 = DMSO control. activation factor at 10 µM. 200,000 tested, under 10 active. AID 1027;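 active means luciferase activation factor, scaled between plate controls, of at least 2 with compound at 10 µM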
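Assay system – cell-free luciferase reagent · Medium – PBS-based ATP solution · Dosing – test compounds dosed from 2 mM stocks in 100% DMSO · Timing – 10 min, room temperature · Technique – light output (luminescence) · Measure – luminescence gain marking luciferase activators · Controls – No-ATP low control, compound-free enzyme-plus-ATP high control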
NF-kB neuron act = compounds increasing NF-kB expression in human neuronal cells. actives 1.6% (n = 190,000). NF-kB reporter expression; active compounds read high. fold change at 12.5 µM; in the data active means fold change above about 3.3
APP 5UTR inh = APP translation inhibition; SH-SY5Y APP 5'UTR-luciferase reporter, luminescence; inhibition, % at 2 µM; actives 0.82% (n = 190,000); AID 1285;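 active means inhibition above a set limit, derived from the sample mean plus 3 SD, cut at about 45% in these data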
STAT1 act conf = confirmation of STAT1 signaling activators | shares compounds with STAT1 act | NIH 3T3 STAT1-luciferase reporter, IFN-gamma potentiation, luminescence; 100% = IFN-gamma EC80 alone, no compound | activation (% of control), % at 5.7 µM | actives 97% (n = 1,200) | AID 1262;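 active means activation above a set limit carried over from the earlier primary STAT1 screen, cut at about 140% in these data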
NFkB act STAT1ct = NF-kappaB activation in STAT1 activator counter-screen | shares compounds with STAT1 act | HEK293T NF-kB luciferase reporter, TNF-alpha stimulated, luminescence; 100% = TNF-alpha with vehicle only | actives 43% (n = 1,200) | activation (% of control), % at 5.7 µM;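 active means activation above the mean of solvent-only control wells plus 3 SD, set per campaign, cut at about 130% in these data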;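 further: TNF-alpha given at a submaximal dose yielding about 80% of full reporter signal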
STAT3 act 2 = activates human STAT3, counter-screen to STAT1 activators | activation (% of control), % at 5.7 µM | actives 46% (n = 1,200) | U3A cells STAT3-luciferase reporter, IL-6, luminescence; cells lack STAT1; 100 = IL-6 alone, no compound effect | shares compounds with STAT1 act | AID 1316;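 active means activation above the solvent-only control well mean plus 3 SD, set per plate batch, cut at about 110% in these data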;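 further: higher means more STAT3 reporter activation so hits are non-selective activators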
A number is an active result; - = inactive; . = no result given.

SMILES | APP 5'UTR act | STAT1 act | FLuc inhib CS | FLuc stim CS | NF-kB neuron act | APP 5UTR inh | STAT1 act conf | NFkB act STAT1ct | STAT3 act 2
CCN(CC)c1ccc(/C=N/NC(=O)c2ccco2)cc1 | - | 165 | 79 | - | 6.3 | 49 | 217 | - | -
O=C(Nc1ccc(N2CCN(C(=O)c3ccccc3)CC2)cc1)c1ccc([N+](=O)[O-])o1 | - | 172.8 | - | - | - | 94.3 | - | - | -
C=CCN1C(=O)N/C(=C/c2ccccc2OCC(=O)Nc2ccc(F)cc2)C1=O | - | - | - | - | - | - | . | . | .
COc1ccc(/C=C/c2nc3ccccc3n2Cc2ccccc2OC)cc1 | 179 | 154 | 88 | - | 5.6 | - | 166 | - | 113
NS(=O)(=O)c1ccc(Oc2ccc(S(N)(=O)=O)cc2)cc1 | - | - | - | - | - | - | . | . | .
COc1ccc2nc(Nc3ccccc3)sc2c1 | - | 150.8 | 77.2 | - | 8.13 | - | 199.6 | 138.1 | -
CC(C)(C)NC(=O)NC(=O)COc1ccc(Br)cc1Br | 150.8 | 196.5 | - | - | 5.1 | - | 242.9 | - | 113.6
Cc1ccsc1/C=N\NC(=O)c1cc(C(C)(C)C)[nH]n1 | - | 156.0 | - | - | - | - | 171.3 | - | 117.5
CC(C)COc1ccc(-c2cc(C(=O)NN)[nH]n2)cc1 | - | 153 | - | - | - | - | - | - | -
CCc1ccc(C(=O)COC(=O)c2cncc(Br)c2)cc1 | - | - | - | - | - | - | . | . | .
COc1ccc2nc3oc(C(=O)N4CCCCC4)cc3cc2c1 | - | 179 | - | - | 6.4 | - | 206 | 136 | -
CN(c1ccc([N+](=O)[O-])cc1C(N)=O)C1CCCCC1 | - | - | - | - | - | - | . | . | .
CC(=O)Nc1ccc(NC(=O)/C=C/c2ccc3c(c2)OCO3)cc1 | - | - | - | - | - | - | . | . | .
CC(=O)c1ccc(NC(=O)CN2C(=O)CCC2=O)cc1 | - | - | - | - | - | - | . | . | .
Cc1ccc(NC(=O)c2snc3c(=O)[nH]cnc23)cc1C | - | - | - | - | - | - | . | . | .
O=C(c1ccccc1)n1ccn(-c2ccccc2)c1=S | - | - | - | - | - | - | . | . | .
CCOC(=O)c1nc(Nc2ccccc2C)c2ccccc2n1 | - | - | - | - | - | - | . | . | .
O=C(NCc1ccccn1)c1cccc(NS(=O)(=O)c2ccccc2F)c1 | - | - | - | - | - | - | . | . | .
O=C(c1cccc(Br)c1)c1cn(-c2ccccc2)nc1C(=O)c1ccccc1 | - | - | - | - | - | - | . | . | .
CN(/N=C/c1ccncc1)c1cnc2ccccc2n1 | 181 | 153 | 56 | - | 3.7 | - | 195 | - | 124
O=C1c2ccccc2NC(c2cnc3ccccc3n2)N1O (stereo not given) | - | 159 | - | - | 6.9 | - | 209 | - | -
Cc1ccc(C)c(NC(=O)c2cc(-c3cccnc3)nc3ccccc23)c1 | - | - | - | - | - | - | . | . | .
Cc1ccc(Cn2ccc(O)c(Cc3ccccc3)c2=O)cc1 | - | - | - | - | - | - | . | . | .
CN1CC(c2ccc(C#N)cc2)C2(COc3ccccc3C2=O)C12C(=O)Nc1ccccc12 (stereo not given) | - | - | - | - | - | - | . | . | .
CCC(=O)Nc1nc2ccc3sc(C)nc3c2s1 | - | 168 | - | - | - | - | 189 | - | 143
SMILES | APP 5'UTR act | STAT1 act | FLuc inhib CS | FLuc stim CS | NF-kB neuron act | APP 5UTR inh | STAT1 act conf | NFkB act STAT1ct | STAT3 act 2
O=C(Nc1ccc2ccccc2c1)c1onc2c1CCCC2 | 205.8 | 153.7 | - | - | 8.14 | - | 270.1 | - | -
COc1cccc(C(C)N(C)Cc2nc(-c3ccoc3)oc2C)c1 (stereo not given) | - | - | - | - | - | - | . | . | .
c1ccc2c(CNCCN3CCOCC3)cccc2c1 | - | - | - | - | - | - | . | . | .
Cc1cc(C)cc(C(=O)N2CCN(c3ccccn3)CC2)c1 | - | - | - | - | - | - | . | . | .
O=C(Nc1nc(-c2ccc3c(c2)OCCO3)cs1)C1CCCC1 | 173.1 | 155.6 | - | - | 6.64 | - | 188.2 | 134.4 | 120.6
Cc1cccc(NC(=O)c2ccc(S(=O)(=O)N(C)C)cc2)n1 | - | - | - | - | - | - | . | . | .
CCC(=O)Nc1cccc(NC(=S)NC(=O)c2ccccc2)c1 | - | 151 | - | - | - | - | 162 | - | 114
CCN(CC)c1ccc(NC(=O)c2ccccc2F)cc1 | - | 163.5 | - | - | 6.08 | - | 192.3 | - | -
Nc1ccc2nn(-c3ccccc3)nc2c1 | - | 154.7 | 60.4 | - | - | - | 203.2 | - | -
O=C(/C=C/c1ccc(F)cc1)Nc1nc2ccccc2[nH]1 | 160.8 | 153.7 | - | - | - | - | 188.7 | - | -
O=C(Cn1c(-c2ccccc2)noc1=O)Nc1ccc(N2CCCCCC2)cc1 | - | - | - | - | - | - | . | . | .
O=C(NC1CCCCC1)/C(=N\O)c1ccccn1 | - | - | - | - | - | - | . | . | .
O=C1CNC(=S)N1c1nc(-c2ccccc2)cs1 | - | 154 | - | - | - | - | 188 | - | 115
Cc1ccc(C(=O)Nc2cccc(C(=O)N3CCOCC3)c2)cc1 | - | - | - | - | - | - | . | . | .
O=C(CCc1nnc(CCCc2ccccc2)o1)NC(C1CC1)C1CC1 | - | 153.6 | - | - | 5.82 | - | 205.9 | 145.0 | 128.9
CCOC(=O)Cc1c(C)nc2c(-c3ccc(Cl)cc3)cnn2c1C | - | - | - | - | - | - | . | . | .
Oc1sc(C=Nc2ccccc2)c2ccccc12 | 153.3 | 166.0 | - | - | 8.07 | - | 209.5 | 140.7 | -
Cc1nn(-c2ccccc2)c(N)c1N=Nc1ccc(Cl)cc1 | - | 155.1 | - | - | 4.51 | - | 182.9 | - | -
Nc1cc2nn(-c3ccccc3)nc2cc1Cl | 198.6 | 165.9 | - | - | 4.4 | - | 238.1 | - | 150.9
COc1ccc(-c2cc(OC)c3ccccc3n2)cc1 | - | - | - | - | - | - | . | . | .
